Results reported in ChEMBL document CHEMBL2380279 (Bioorg Med Chem Lett, 2013).

Legend:
[1] = species on record: Homo sapiens; test: Selectivity ratio of Ki for delta opioid receptor (unknown origin) to Ki for kappa opioid receptor (unknown origin)
[2] = target: T1, Kappa-type opioid receptor (Homo sapiens, UniProt P41145); test: Displacement of [3H]U69593 from kappa opioid receptor (unknown origin)
Summary of the method: (§1)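 Competition radioligand binding. Ki was determined against [3H]DAMGO for MOR, [3H]DADLE for DOR and […] for KOR. Values are the mean of three experiments, each run in duplicate.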

[3] = species on record: Homo sapiens; test: Selectivity ratio of Ki for mu opioid receptor (unknown origin) to Ki for kappa opioid receptor (unknown origin)
[4] = target: Delta-type opioid receptor (Homo sapiens, UniProt P41143); test: Displacement of [3H]DADLE from delta opioid receptor (unknown origin); summary of the method: as §1
[5] = target: Mu-type opioid receptor (Homo sapiens, UniProt P35372); test: Displacement of [3H]DAMGO from mu opioid receptor (unknown origin); summary of the method: as §1
[6] = target: T1, Kappa-type opioid receptor; test: Agonist activity at kappa opioid receptor in human HEK293 cells assessed as stimulation of Galphai signaling by cAMP assay; type: functional, cell-based
Summary of the method: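 Live HEK293 cells carrying the cAMP biosensor GloSensor-22F. Galphai activation through KOR was read from the cAMP signal. EC50 reported as mean ± SD.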

T1 sequence (P41145 whole entry): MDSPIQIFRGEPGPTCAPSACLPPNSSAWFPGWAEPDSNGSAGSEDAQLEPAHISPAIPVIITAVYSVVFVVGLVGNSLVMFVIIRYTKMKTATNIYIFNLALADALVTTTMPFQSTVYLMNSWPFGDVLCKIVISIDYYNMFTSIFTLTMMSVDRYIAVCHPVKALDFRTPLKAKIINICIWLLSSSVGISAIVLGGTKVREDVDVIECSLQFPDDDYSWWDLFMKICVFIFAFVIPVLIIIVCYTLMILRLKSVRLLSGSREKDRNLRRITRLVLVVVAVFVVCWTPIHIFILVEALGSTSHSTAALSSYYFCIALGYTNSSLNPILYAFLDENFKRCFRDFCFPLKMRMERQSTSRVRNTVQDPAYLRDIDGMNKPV
Delta-type opioid receptor, sequence (P41143 whole entry): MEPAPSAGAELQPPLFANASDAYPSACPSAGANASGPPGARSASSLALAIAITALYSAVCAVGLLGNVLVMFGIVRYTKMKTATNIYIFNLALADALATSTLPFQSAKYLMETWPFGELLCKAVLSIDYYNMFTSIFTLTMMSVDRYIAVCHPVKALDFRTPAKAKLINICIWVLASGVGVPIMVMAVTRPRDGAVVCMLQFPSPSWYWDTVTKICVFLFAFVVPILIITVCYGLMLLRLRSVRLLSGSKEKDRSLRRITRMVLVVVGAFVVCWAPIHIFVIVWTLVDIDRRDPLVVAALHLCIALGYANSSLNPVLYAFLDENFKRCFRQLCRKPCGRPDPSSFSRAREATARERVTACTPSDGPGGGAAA
Mu-type opioid receptor, sequence (P35372 whole entry): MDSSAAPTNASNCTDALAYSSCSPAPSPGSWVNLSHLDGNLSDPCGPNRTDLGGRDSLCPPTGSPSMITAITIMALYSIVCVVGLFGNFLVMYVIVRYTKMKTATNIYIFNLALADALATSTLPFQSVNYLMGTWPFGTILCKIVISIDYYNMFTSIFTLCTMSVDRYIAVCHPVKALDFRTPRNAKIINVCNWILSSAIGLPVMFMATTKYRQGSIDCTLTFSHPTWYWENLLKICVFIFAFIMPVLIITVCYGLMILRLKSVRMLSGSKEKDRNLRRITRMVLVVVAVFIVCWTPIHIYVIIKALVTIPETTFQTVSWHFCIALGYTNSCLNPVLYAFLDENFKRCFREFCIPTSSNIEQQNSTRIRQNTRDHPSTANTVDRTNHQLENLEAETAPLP

| Structure (SMILES) | Ratio Ki [1] | Ki [2] [nM] | Ratio Ki [3] | Ki [4] [µM] | Ki [5] [µM] | EC50 [6] [nM] |
| --- | --- | --- | --- | --- | --- | --- |
| COC(=O)CCCC(=O)O[C@H]1C[C@@H](C(=O)OC)[C@]2(C)CC[C@H]3C(=O)O[C@H](c4ccoc4)C[C@]3(C)[C@H]2C1=O | > 33 | 302 | 16 | > 10 | 5.01 | – |
| COC(=O)[C@@H]1C[C@H](OC(=O)CCC(=O)O)C(=O)[C@H]2[C@@]1(C)CC[C@H]1C(=O)O[C@H](c3ccoc3)C[C@]21C | – | 4070 | – | > 10 | > 10 | – |
| CCOC(=O)CC(=O)O[C@H]1C[C@@H](C(=O)OC)[C@]2(C)CC[C@H]3C(=O)O[C@H](c4ccoc4)C[C@]3(C)[C@H]2C1=O [ETHYLSALVINORINB-2-O-MALONATE] | > 476 | 21 | – | > 10 | > 10 | 52 |
| COC(=O)[C@@H]1C[C@H](O)C(=O)[C@H]2[C@@]1(C)CC[C@H]1C(=O)O[C@H](c3ccoc3)C[C@]21C [SALVINORIN B] | – | – | – | > 10 | > 10 | – |
| CCOC(=O)CCC(=O)O[C@H]1C[C@@H](C(=O)OC)[C@]2(C)CC[C@H]3C(=O)O[C@H](c4ccoc4)C[C@]3(C)[C@H]2C1=O | > 23 | 437 | – | > 10 | > 10 | – |
| COC(=O)CCC(=O)O[C@H]1C[C@@H](C(=O)OC)[C@]2(C)CC[C@H]3C(=O)O[C@H](c4ccoc4)C[C@]3(C)[C@H]2C1=O | > 277 | 36 | – | > 10 | > 10 | 855 |
| COC(=O)[C@@H]1C[C@H](OC(=O)c2ccccc2C(=O)O)C(=O)[C@H]2[C@@]1(C)CC[C@H]1C(=O)O[C@H](c3ccoc3)C[C@]21C | > 4 | 2290 | – | > 10 | > 10 | – |
| COC(=O)/C=C/C(=O)O[C@H]1C[C@@H](C(=O)OC)[C@]2(C)CC[C@H]3C(=O)O[C@H](c4ccoc4)C[C@]3(C)[C@H]2C1=O | > 256 | 39 | 18 | > 10 | 0.711 | 70 |
| COC(=O)CC(=O)O[C@H]1C[C@@H](C(=O)OC)[C@]2(C)CC[C@H]3C(=O)O[C@H](c4ccoc4)C[C@]3(C)[C@H]2C1=O | 2160 | 2 | – | 4.32 | > 10 | 137 |
| COC(=O)[C@@H]1C[C@H](OC(=O)CC(=O)OC(C)(C)C)C(=O)[C@H]2[C@@]1(C)CC[C@H]1C(=O)O[C@H](c3ccoc3)C[C@]21C | > 67 | 148 | – | > 10 | > 10 | – |
| COC(=O)CCCCC(=O)O[C@H]1C[C@@H](C(=O)OC)[C@]2(C)CC[C@H]3C(=O)O[C@H](c4ccoc4)C[C@]3(C)[C@H]2C1=O | > 17 | 575 | – | > 10 | > 10 | – |
| COC(=O)[C@@H]1C[C@H](OC(=O)CCCC(=O)O)C(=O)[C@H]2[C@@]1(C)CC[C@H]1C(=O)O[C@H](c3ccoc3)C[C@]21C | > 38 | 263 | 17 | > 10 | 4.57 | – |
| COC(=O)[C@@H]1C[C@H](OC(=O)CSC#N)C(=O)[C@H]2[C@@]1(C)CC[C@H]1C(=O)O[C@H](c3ccoc3)C[C@]21C [22-THIOCYANATOSALVINORIN A] | – | – | – | > 10 | > 10 | – |
| COC(=O)[C@@H]1C[C@H](OC(=O)/C=C\C(=O)O)C(=O)[C@H]2[C@@]1(C)CC[C@H]1C(=O)O[C@H](c3ccoc3)C[C@]21C | 1 | > 10000 | 1 | > 10 | > 10 | – |
| CCOC(=O)/C=C/C(=O)O[C@H]1C[C@@H](C(=O)OC)[C@]2(C)CC[C@H]3C(=O)O[C@H](c4ccoc4)C[C@]3(C)[C@H]2C1=O | > 23 | 427 | 2 | > 10 | 0.724 | – |
